Measurements pooled from the literature.
Target: Homeodomain-interacting protein kinase 1 (HIPK1, Homo sapiens, UniProt Q86Z02)

| SMILES | test | conditions | quantity | result |
| --- | --- | --- | --- | --- |
| Cn1cncc1[C@@](O)(COc1ccc(C#N)cc1-c1ccc(OC(F)(F)F)cc1)c1ccc(C#N)cc1 | cell-free assay, competition with immobilised ligand | 1 µM | remaining binding | 79% |
| Cn1cc(-c2cc(F)cc(N3CCn4c(cc5c4CCCC5)C3=O)c2CO)cc(Nc2ccc(N3CCN(C4COC4)CC3)cn2)c1=O | enzyme activity, inhibitor | 0.1 µM | inhibition | 5% |
| CC(C)(C)c1cc(C=C(C#N)C#N)cc(Br)c1O | enzyme activity, inhibitor | 0.5 µM | remaining activity | 104% |
| Cc1nn(C)cc1-c1nc2c(N3CCN(Cc4ccc(Cl)cc4)CC3)c(Cl)cnc2[nH]1 | binding, competition with immobilised ligand | 1 µM | remaining binding | 66% |
| COc1ncccc1-c1cnn2ccc(N3CCN(C(=O)OC(C)C)CC3)nc12 | binding, competition with immobilised ligand | 1 µM | remaining binding | 92% |
| O=c1[nH]c2ccccc2n1C1CCN(Cc2ccc(-c3[nH]c4cc5ncnc5cc4nc3-c3ccccc3)cc2)CC1 | cell-free assay | 0.5 µM | remaining signal | 106% |
| Nc1ncc(-c2nc(N3CCOCC3)nc(N3CCOCC3)n2)c(C(F)F)n1 | binding, competition with immobilised ligand | 10 µM | remaining binding | 69% |
| Cn1cc(-c2cccc(N3CCc4c(sc5c4CC(C)(C)C5)C3=O)c2CO)cc(Nc2ccncn2)c1=O | enzyme activity, inhibitor | 1 µM | inhibition | -2% |
